Experimental data reported in ChEMBL document CHEMBL4325838, “Norbornane-based cationic antimicrobial peptidomimetics targeting the bacterial membrane” (Eur J Med Chem, 2018).
≈ marks a conversion by molar mass, not a printed value.

What was measured:
[1] = Cytotoxicity against HEK293 cells after 24 hrs by resazurin dye-based fluorescence analysis; assay type: cell-based; conditions: human
How it was run: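 HEK293 cells were seeded at 3000/well in DMEM with 10% FBS and attached for 24 h at 37 °C, 5% CO₂. A compound concentration series was applied for 24 h. Resazurin was added at 10 µM for 2 h and fluorescence read at ex/em 560/590. Results are average percentage of control ± SD of duplicate wells.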

Staphylococcus aureus [2] = assay: Antibacterial activity against glycopeptide-intermediate/methicillin-resistant Staphylococcus aureus NARSA NRS1 after 18 to 20 hrs by broth microdilution assay
Cryptococcus neoformans = assay: Antifungal activity against Cryptococcus neoformans H99 ATCC 208821 after 18 to 20 hrs by broth microdilution assay; assay type: functional; conditions: var. grubii H99 ATCC 208821
Staphylococcus aureus [3] = assay: Antibacterial activity against vancomycin-resistant Staphylococcus aureus NARSA VRS10 after 18 to 20 hrs by broth microdilution assay
[4] = Drug localization in peripheral region of […] Escherichia coli ATCC 25922 at 10 ug/ml after 20 mins by confocal microscopic analysis; assay type: ADME
How it was run: (§1)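 E. coli ATCC 25922 was grown overnight in LB broth at 37 °C with gentle shaking. Cells were exposed to 10 µg/mL fluorescent compound in LB for 20 min at 37 °C. Localisation was imaged by confocal microscopy, including 3D rendering.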

Klebsiella pneumoniae [5] = assay: Antibacterial activity against multidrug-resistant Klebsiella pneumoniae ATCC 700603 after 18 to 20 hrs by broth microdilution assay; assay type: functional
How it was run: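 Strains were grown overnight at 37 °C with shaking in nutrient broth or MHB, diluted 50-fold in MHB and grown 1.5–3 h to mid-log. Compounds were 2-fold serially diluted in MHB at 32 to 0.015 µg/mL final (1% DMSO) with 5×10^5 CFU/mL. […] Two independent experiments of n = 2 (n = 4).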

Staphylococcus aureus [6] = assay: microbe, parasite or virus in culture; conditions: ATCC 43300
[7] = Drug localization in methicillin-resistant Staphylococcus aureus subsp. aureus Rosenbach ATCC 43300 at 10 ug/ml after 20 mins by confocal microscopic analysis; assay type: ADME
How it was run: (§2)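 MRSA ATCC 43300 was grown overnight in LB broth at 37 °C with gentle shaking, then incubated 20 min at 37 °C with 10 µg/mL fluorescent compound in LB. Cells were fixed in 4% paraformaldehyde for 20 min, wet-mounted on slides and imaged by confocal microscopy.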

Staphylococcus aureus [8] = assay: Antibacterial activity against glycopeptide-intermediate resistant Staphylococcus aureus NARSA NRS17 after 18 to 20 hrs by broth microdilution assay
Pseudomonas aeruginosa [9] = assay: Antibacterial activity against Pseudomonas aeruginosa ATCC 27853 after 18 to 20 hrs by broth microdilution assay; assay type: functional
How it was run: (§3)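 Bacteria grown overnight at 37 °C with shaking in nutrient broth or Mueller-Hinton broth (MHB). Cultures were diluted 50-fold in MHB and grown 1.5–3 h to mid-log phase, then set at 5×10^5 CFU/mL final. Compounds were 2-fold serially diluted, final 32 to 0.015 µg/mL, 1% DMSO. […] Two independent experiments of n = 2 (n = 4).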

[10] = Drug localization in […] Escherichia coli ATCC 25922 at 10 ug/ml after 20 mins by confocal microscopic analysis; assay type: ADME; how it was run: as §1
Streptococcus pneumoniae = assay: microbe, parasite or virus in culture; conditions: ATCC 700677
Candida albicans = assay: Antifungal activity against Candida albicans ATCC 90028 after 18 to 20 hrs by broth microdilution assay; assay type: functional
[11] = Drug localization in peripheral region of methicillin-resistant Staphylococcus aureus subsp. aureus Rosenbach ATCC 43300 at 10 ug/ml after 20 mins by confocal microscopic analysis; assay type: ADME; how it was run: as §2
Acinetobacter baumannii [12] = assay: Antibacterial activity against Acinetobacter baumannii ATCC 19606 after 18 to 20 hrs by broth microdilution assay; assay type: functional; conditions: ATCC 19606 = CIP 70.34 = JCM 6841; how it was run: as §3
Escherichia coli [13] = assay: Antibacterial activity against Escherichia coli ATCC 25922 after 18 to 20 hrs by broth microdilution assay; assay type: functional; how it was run: as §3
Escherichia coli [14] = assay: Antibacterial activity against Escherichia coli ATCC 25922 after 20 hrs by micro-broth dilution assay; assay type: functional; conditions: ATCC 25922, 20 h
Pseudomonas aeruginosa [15] = assay: Antibacterial activity against Pseudomonas aeruginosa ATCC 27853 after 20 hrs by micro-broth dilution assay; assay type: functional; conditions: ATCC 27853, 20 h
Staphylococcus aureus [16] = assay: Antibacterial activity against methicillin-resistant Staphylococcus aureus ATCC 43300 after 20 hrs by micro-broth dilution assay; assay type: functional; conditions: ATCC 43300, 20 h
Klebsiella pneumoniae [17] = assay: Antibacterial activity against Klebsiella pneumoniae ATCC 13883 assessed as zone of inhibition at 50 ug/disc after 20 hrs by disk diffusion assay; assay type: functional; conditions: ATCC 13883, 20 h, read-out: IZ
How it was run: (§4)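 Disks loaded with 50 µg compound. Isolate suspensions were adjusted to 0.5 McFarland in 0.9% NaCl and swabbed onto nutrient agar plates, with zones of inhibition measured. Controls: 10 µg colistin sulphate disk, 10 µL DMSO, and a plate swabbed with saline from the dispenser.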

Pseudomonas aeruginosa [18] = assay: Antibacterial activity against Pseudomonas aeruginosa ATCC 27853 assessed as zone of inhibition at 50 ug/disc after 20 hrs by disk diffusion assay; assay type: functional; conditions: ATCC 27853, 20 h, read-out: IZ; how it was run: as §4
Staphylococcus aureus [19] = assay: Antibacterial activity against methicillin-resistant Staphylococcus aureus ATCC 43300 assessed as zone of inhibition at 50 ug/disc after 20 hrs by disk diffusion assay; assay type: functional; conditions: ATCC 43300, 20 h, read-out: IZ
How it was run: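 Disk diffusion, 50 µg compound per disk. Bacterial suspensions were adjusted to 0.5 McFarland in 0.9% NaCl and swabbed onto nutrient agar plates. Controls were a 10 µg colistin sulphate disk, 10 µL DMSO, and a plate swabbed with saline from the dispenser.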

Acinetobacter baumannii [20] = assay: Antibacterial activity against Acinetobacter baumannii ATCC 19606 assessed as zone of inhibition at 50 ug/disc after 20 hrs by disk diffusion assay; assay type: functional; conditions: ATCC 19606 = CIP 70.34 = JCM 6841, 20 h, read-out: IZ; how it was run: as §4
Enterococcus faecium = assay: Antibacterial activity against Enterococcus faecium ATCC 700221 assessed as zone of inhibition at 50 ug/disc after 20 hrs by disk diffusion assay; assay type: functional; conditions: ATCC 700221, 20 h, read-out: IZ; how it was run: as §4

SMILES	CC50 at 24 h [1] [µg/mL]	MIC (Staphylococcus aureus [2]) [µg/mL]	MIC (Cryptococcus neoformans) [µg/mL]	MIC (Staphylococcus aureus [3]) [µg/mL]	MIC (Klebsiella pneumoniae [5]) [µg/mL]	MIC (Staphylococcus aureus [6]) [µg/mL]	MIC (Staphylococcus aureus [8]) [µg/mL]	MIC (Pseudomonas aeruginosa [9]) [µg/mL]	Drug uptake [10]	MIC (Streptococcus pneumoniae) [µg/mL]	MIC (Candida albicans) [µg/mL]	MIC (Acinetobacter baumannii [12]) [µg/mL]	MIC (Escherichia coli [13]) [µg/mL]	also measured
CCCNc1ccc2c3c(cccc13)C(=O)N(CCCCCCCCCCCC1O[C@@H]3[C@@H]4C[C@H]([C@@H]3O1)[C@@H](C(=O)NCCNC(=N)N)[C@@H]4C(=O)NCCNC(=N)N)C2=O.Cl.Cl (some centres undefined)	> 50	4	0.25	2	> 32	1	4	> 32	Active	1	128	> 32	> 32	Drug uptake [4]: Active; Drug uptake [7]: Active; Drug uptake [11]: Active
CCCN1C(=O)c2cccc3c(N)ccc(c23)C1=O									Active					Drug uptake [7]: Active
CCCCCCCCCCCCCCCC1O[C@@H]2[C@@H]3C[C@H]([C@@H]2O1)[C@@H](C(=O)NCCNC(=N)NCc1ccccc1)[C@@H]3C(=O)NCCNC(=N)NCc1ccccc1.Cl.Cl (some centres undefined)	7.8	0.5		0.5	> 128	0.25	0.25	> 128		1		> 128	> 128	
CCCNc1ccc([N+](=O)[O-])c2nonc12									Active					Drug uptake [11]: Active
Cl.Cl.N=C(N)NCCNC(=O)[C@@H]1[C@@H]2C[C@@H]([C@@H](OCc3ccc(C(F)(F)F)cc3)[C@H]2OCc2ccc(C(F)(F)F)cc2)[C@H]1C(=O)NCCNC(=N)N														MIC (Escherichia coli [14]): 8 µg/mL; MIC (Pseudomonas aeruginosa [15]): 8 µg/mL; MIC (Staphylococcus aureus [16]): 8 µg/mL
CCCCCCCC1O[C@@H]2[C@@H]3C[C@H]([C@@H]2O1)[C@@H](C(=O)NCCNC(=O)c1ccc(C(=O)NC(=N)N)[nH]1)[C@@H]3C(=O)NCCNC(=O)c1ccc(C(=O)NC(=N)N)[nH]1.Cl.Cl (some centres undefined)	> 100	> 128		128	> 128	> 128	> 128	> 128		> 128		> 128	> 128	
CCCCCCCCCCCCCCCC1O[C@@H]2[C@@H]3C[C@H]([C@@H]2O1)[C@@H](C(=O)NCCNC(=N)N)[C@@H]3C(=O)NCCNC(=N)N.Cl.Cl (some centres undefined)														MIC (Staphylococcus aureus [16]): 1 µg/mL
Cl.Cl.N=C(N)NCCNC(=O)[C@@H]1[C@@H]2C[C@@H]([C@H]3OC(CCCCCCCCCCCNc4ccc([N+](=O)[O-])c5nonc45)O[C@@H]23)[C@H]1C(=O)NCCNC(=N)N (some centres undefined)	> 50	4	4	0.5	> 32	1	1	32	Active	1	16	32	8	Drug uptake [4]: Active; zone of inhibition at 50 µg/disc (Klebsiella pneumoniae [17]): 8.5 mm; Drug uptake [7]: Active; zone of inhibition at 50 µg/disc (Pseudomonas aeruginosa [18]): 9 mm; zone of inhibition at 50 µg/disc (Staphylococcus aureus [19]): 9 mm; Drug uptake [11]: Active
Cl.Cl.Cl.N=C(N)NCCNC(=O)[C@@H]1[C@@H]2C[C@@H]([C@H]3OC(CCCCCCCCCCCN)O[C@@H]23)[C@H]1C(=O)NCCNC(=N)N (some centres undefined)	> 50	8		8	> 32	16	16	> 32		8		> 32	> 32	zone of inhibition at 50 µg/disc (Klebsiella pneumoniae [17]): 14.5 mm; zone of inhibition at 50 µg/disc (Acinetobacter baumannii [20]): 12 mm; zone of inhibition at 50 µg/disc (Pseudomonas aeruginosa [18]): 12 mm; zone of inhibition at 50 µg/disc (Staphylococcus aureus [19]): 14 mm
CCCCCCCC1O[C@@H]2[C@@H]3C[C@H]([C@@H]2O1)[C@@H](C(=O)NCCNC(=N)NCc1ccccc1)[C@@H]3C(=O)NCCNC(=N)NCc1ccccc1.Cl.Cl (some centres undefined)	> 50	2	2	1	> 32	2	1	32		2	128	> 32	8	zone of inhibition at 50 µg/disc (Enterococcus faecium): 18 mm; zone of inhibition at 50 µg/disc (Klebsiella pneumoniae [17]): 15 mm; zone of inhibition at 50 µg/disc (Acinetobacter baumannii [20]): 10 mm; zone of inhibition at 50 µg/disc (Pseudomonas aeruginosa [18]): 13 mm; zone of inhibition at 50 µg/disc (Staphylococcus aureus [19]): 17 mm
OC(Cn1cncn1)(Cn1cncn1)c1ccc(F)cc1F [FLUCONAZOLE]			8 (≈ 26.1 µM)								1 (≈ 3.27 µM)			
CC/C(=C(\c1ccccc1)c1ccc(OCCN(C)C)cc1)c1ccccc1 [TAMOXIFEN]	13 (≈ 35 µM)													
CN[C@H](CC(C)C)C(=O)N[C@H]1C(=O)N[C@@H](CC(N)=O)C(=O)N[C@H]2C(=O)N[C@H]3C(=O)N[C@H](C(=O)N[C@H](C(=O)O)c4cc(O)cc(O)c4-c4cc3ccc4O)[C@H](O)c3ccc(c(Cl)c3)Oc3cc2cc(c3O[C@@H]2O[C@H](CO)[C@@H](O)[C@H](O)[C@H]2O[C@H]2C[C@](C)(N)[C@H](O)[C@H](C)O2)Oc2ccc(cc2Cl)[C@H]1O [VANCOMYCIN]				> 64						1 (≈ 0.69 µM)				
